# Test results as given in ChEMBL document CHEMBL3593207, “Imidazole clubbed 1,3,4-oxadiazole derivatives as potential antifungal agents” (2015).
# Legend:
# Candida tropicalis [1] = test: Cytotoxicity against Candida tropicalis ATCC 750 at 1/4 MIC after 24 hrs by WST1 assay
# Candida tropicalis [2] = test: Antifungal activity against Candida tropicalis ATCC 750 by broth microdilution assay; type: functional
# Method in brief: (§1)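 CLSI M27-A3 broth microdilution. Compounds diluted to 1 mg/ml in 1% DMSO. Fluconazole (1 mg/ml) served as positive control, 1% DMSO as vehicle control, with media and culture controls. Triplicate at each concentration, repeated thrice. Inocula came from YPDA stocks subcultured in broth for 48 h at 37 °C.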
# Candida albicans [3] = test: Cytotoxicity against Candida albicans ATCC 10261 at 1/4 MIC after 24 hrs by WST1 assay; type: functional
# Method in brief: (§2)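 Candida cells were exposed to MIC and sub-MIC levels for 24 h in microplates, then to WST-1/CEC dye for 30 min at 37 °C. Plates were shaken 1 min and the reaction stopped with 1% SDS. Formazan was read at 450 nm. % cytotoxicity = 100 × (cell control − experimental)/cell control. Triplicates, mean ± SD.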
# Candida albicans [4] = test: Inhibition of ergosterol biosynthesis in Candida albicans 2367 assessed as ergosterol content at MIC after 16 hrs by spectrophotometer analysis; type: functional; design: scale not given: the % may be the effect or the level left
# Method in brief: (§3)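 Cells were pelleted and washed, and wet weight taken. Pellets were saponified in 25% alcoholic KOH at 85 °C for 1 h. Sterols were extracted into n-heptane/water. Ergosterol content is expressed relative to untreated control cells.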
# Candida albicans [5] = test: Inhibition of ergosterol biosynthesis in Candida albicans 2323 assessed as ergosterol content at 1/2 MIC after 16 hrs by spectrophotometer analysis; type: functional; design: scale not given: the % may be the effect or the level left
# Method in brief: as §3
# Candida tropicalis [6] = test: Antifungal activity against clinical isolates of Candida tropicalis 2356 by broth microdilution assay; type: functional
# Method in brief: as §1
# Candida tropicalis [7] = test: Antifungal activity against clinical isolates of Candida tropicalis 2356 at half MIC after 48 hrs by disc diffusion assay; type: functional
# Method in brief: (§4)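 Cells (10^3 cells ml−1) grown in YPD were mixed into molten agar (~40 °C) and poured into 100-mm plates. Filter discs (4 mm) were spotted with 10 µl of compound at 1/2 × MIC, MIC or 2 × MIC. Fluconazole and 1% DMSO were the controls. Plates were incubated at 37 °C for 48 h and inhibition zone diameters recorded in mm.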
# Candida tropicalis [8] = test: Antifungal activity against Candida tropicalis ATCC 750 at MIC after 48 hrs by disc diffusion assay; type: functional
# Method in brief: as §4
# Candida albicans [9] = test: Inhibition of ergosterol biosynthesis in Candida albicans 2367 assessed as ergosterol content at 1/2 MIC after 16 hrs by spectrophotometer analysis; type: functional; design: scale not given: the % may be the effect or the level left
# Method in brief: as §3
# Candida tropicalis [10] = test: Antifungal activity against clinical isolates of Candida tropicalis 2029 at 2 times MIC after 48 hrs by disc diffusion assay; type: functional
# Method in brief: as §4
# Candida tropicalis [11] = test: Antifungal activity against clinical isolates of Candida tropicalis 2029 at MIC after 48 hrs by disc diffusion assay; type: functional
# Method in brief: as §4
# Candida albicans [12] = test: Antifungal activity against clinical isolates of Candida albicans 2323 by broth microdilution assay; type: functional
# Method in brief: as §1
# Candida tropicalis [13] = test: Antifungal activity against Candida tropicalis ATCC 750 at 2 times MIC after 48 hrs by disc diffusion assay; type: functional
# Method in brief: as §4
# Candida albicans [14] = test: Cytotoxicity against Candida albicans ATCC 10261 at MIC after 24 hrs by WST1 assay; type: functional
# Method in brief: as §2
# Candida albicans [15] = test: Antifungal activity against clinical isolates of Candida albicans 2779 at half MIC after 48 hrs by disc diffusion assay; type: functional
# Method in brief: as §4
# Candida albicans [16] = test: Antifungal activity against Candida albicans ATCC 10261 at MIC after 48 hrs by disc diffusion assay; type: functional
# Method in brief: as §4
# Candida albicans [17] = test: Antifungal activity against clinical isolates of Candida albicans 2323 at 2 times MIC after 48 hrs by disc diffusion assay; type: functional
# Method in brief: as §4
# Candida tropicalis [18] = test: Cytotoxicity against Candida tropicalis ATCC 750 at 1/2 MIC after 24 hrs by WST1 assay
# Candida tropicalis [19] = test: Inhibition of ergosterol biosynthesis in Candida tropicalis 2029 assessed as ergosterol content at MIC after 16 hrs by spectrophotometer analysis; type: functional; design: scale not given: the % may be the effect or the level left
# Method in brief: as §3
# Candida albicans [20] = test: Antifungal activity against clinical isolates of Candida albicans 2367 at MIC after 48 hrs by disc diffusion assay; type: functional
# Method in brief: as §4
# Candida tropicalis [21] = test: Antifungal activity against clinical isolates of Candida tropicalis 2029 at half MIC after 48 hrs by disc diffusion assay; type: functional
# Method in brief: as §4
# Candida tropicalis [22] = test: Inhibition of ergosterol biosynthesis in Candida tropicalis 2356 assessed as ergosterol content at MIC after 16 hrs by spectrophotometer analysis; type: functional; design: scale not given: the % may be the effect or the level left
# Method in brief: as §3
# Candida albicans [23] = test: Inhibition of ergosterol biosynthesis in Candida albicans 2323 assessed as ergosterol content at MIC after 16 hrs by spectrophotometer analysis; type: functional; design: scale not given: the % may be the effect or the level left
# Method in brief: as §3
# Candida albicans [24] = test: Antifungal activity against clinical isolates of Candida albicans 2779 by broth microdilution assay; type: functional
# Method in brief: as §1
# Candida tropicalis [25] = test: Antifungal activity against clinical isolates of Candida tropicalis 2356 at MIC after 48 hrs by disc diffusion assay; type: functional
# Method in brief: as §4
# Candida albicans [26] = test: Antifungal activity against Candida albicans ATCC 10261 at 2 times MIC after 48 hrs by disc diffusion assay; type: functional
# Method in brief: as §4
# Candida albicans [27] = test: Antifungal activity against clinical isolates of Candida albicans 2367 at half MIC after 48 hrs by disc diffusion assay; type: functional
# Method in brief: as §4
# Candida tropicalis [28] = test: Inhibition of ergosterol biosynthesis in Candida tropicalis ATCC 750 assessed as ergosterol content at 1/2 MIC after 16 hrs by spectrophotometer analysis; type: functional; design: scale not given: the % may be the effect or the level left
# Method in brief: as §3
# Candida albicans [29] = test: Antifungal activity against clinical isolates of Candida albicans 2367 at 2 times MIC after 48 hrs by disc diffusion assay; type: functional
# Method in brief: as §4
# Candida albicans [30] = test: Inhibition of ergosterol biosynthesis in Candida albicans ATCC 10261 assessed as ergosterol content at MIC after 16 hrs by spectrophotometer analysis; type: functional; design: scale not given: the % may be the effect or the level left
# Method in brief: as §3
# Candida albicans [31] = test: Inhibition of ergosterol biosynthesis in Candida albicans 2779 assessed as ergosterol content at 1/2 MIC after 16 hrs by spectrophotometer analysis; type: functional; design: scale not given: the % may be the effect or the level left
# Method in brief: as §3
# Candida albicans [32] = test: Cytotoxicity against clinical isolates of Candida albicans 2779 at 1/4 MIC after 24 hrs by WST1 assay; type: functional
# Method in brief: as §2
# Candida albicans [33] = test: Antifungal activity against clinical isolates of Candida albicans 2323 at MIC after 48 hrs by disc diffusion assay; type: functional
# Method in brief: as §4
# Candida albicans [34] = test: Inhibition of ergosterol biosynthesis in Candida albicans ATCC 10261 assessed as ergosterol content at 1/2 MIC after 16 hrs by spectrophotometer analysis; type: functional; design: scale not given: the % may be the effect or the level left
# Method in brief: as §3
# Candida tropicalis [35] = test: Inhibition of ergosterol biosynthesis in Candida tropicalis 2029 assessed as ergosterol content at 1/2 MIC after 16 hrs by spectrophotometer analysis; type: functional; design: scale not given: the % may be the effect or the level left
# Method in brief: as §3
# Candida albicans [36] = test: Antifungal activity against clinical isolates of Candida albicans 2779 at 2 times MIC after 48 hrs by disc diffusion assay; type: functional
# Method in brief: as §4
# Candida albicans [37] = test: Inhibition of ergosterol biosynthesis in Candida albicans 2779 assessed as ergosterol content at MIC after 16 hrs by spectrophotometer analysis; type: functional; design: scale not given: the % may be the effect or the level left
# Method in brief: as §3
# Candida albicans [38] = test: Antifungal activity against clinical isolates of Candida albicans 2779 at MIC after 48 hrs by disc diffusion assay; type: functional
# Method in brief: as §4
# Candida tropicalis [39] = test: Inhibition of ergosterol biosynthesis in Candida tropicalis 2356 assessed as ergosterol content at 1/2 MIC after 16 hrs by spectrophotometer analysis; type: functional; design: scale not given: the % may be the effect or the level left
# Method in brief: as §3
# Candida tropicalis [40] = test: Antifungal activity against clinical isolates of Candida tropicalis 2029 by broth microdilution assay; type: functional
# Method in brief: as §1
# Candida albicans [41] = test: Cytotoxicity against Candida albicans ATCC 10261 at 1/2 MIC after 24 hrs by WST1 assay; type: functional
# Method in brief: as §2
# Candida tropicalis [42] = test: Antifungal activity against Candida tropicalis ATCC 750 at half MIC after 48 hrs by disc diffusion assay; type: functional
# Method in brief: as §4
# Candida albicans [43] = test: Antifungal activity against Candida albicans ATCC 10261 at half MIC after 48 hrs by disc diffusion assay; type: functional
# Method in brief: as §4
# Candida albicans [44] = test: Antifungal activity against clinical isolates of Candida albicans 2367 by broth microdilution assay; type: functional
# Method in brief: as §1
# Candida albicans [45] = test: Antifungal activity against clinical isolates of Candida albicans 2323 at half MIC after 48 hrs by disc diffusion assay; type: functional
# Method in brief: as §4
# Candida tropicalis [46] = test: Inhibition of ergosterol biosynthesis in Candida tropicalis ATCC 750 assessed as ergosterol content at MIC after 16 hrs by spectrophotometer analysis; type: functional; design: scale not given: the % may be the effect or the level left
# Method in brief: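 Cells were harvested, washed, and wet pellet weight recorded. Pellets were saponified in 3 mL 25% alcoholic KOH at 85 °C for 1 h, then sterols extracted into n-heptane. Ergosterol is expressed relative to untreated control cells.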
# Candida albicans [47] = test: Antifungal activity against Candida albicans ATCC 10261 by broth microdilution assay; type: functional
# Method in brief: as §1
# Candida tropicalis [48] = test: Cytotoxicity against Candida tropicalis ATCC 750 at MIC after 24 hrs by WST1 assay
# Candida tropicalis [49] = test: Antifungal activity against clinical isolates of Candida tropicalis 2356 at 2 times MIC after 48 hrs by disc diffusion assay; type: functional
# Method in brief: as §4
compound,measurement,setting,value
CCc1ccnc(-c2nccn2Cc2nnc(-c3ccc([N+](=O)[O-])cc3)o2)c1,Activity,Candida tropicalis [1],15.6%
same,MIC,Candida tropicalis [2],16 µg/mL
same,Activity,Candida albicans [3],16.88%
same,Activity,Candida albicans [4],86%
same,Activity,Candida albicans [5],31%
same,MIC,Candida tropicalis [6],64 µg/mL
same,inhibition zone (IZ),Candida tropicalis [7],1 mm
same,inhibition zone (IZ),Candida tropicalis [8],9 mm
same,Activity,Candida albicans [9],47%
same,inhibition zone (IZ),Candida tropicalis [10],12 mm
same,inhibition zone (IZ),Candida tropicalis [11],8 mm
same,MIC,Candida albicans [12],16 µg/mL
same,inhibition zone (IZ),Candida tropicalis [13],14 mm
same,Activity,Candida albicans [14],57.94%
same,inhibition zone (IZ),Candida albicans [15],2 mm
same,inhibition zone (IZ),Candida albicans [16],11 mm
same,inhibition zone (IZ),Candida albicans [17],9 mm
same,Activity,Candida tropicalis [18],35.57%
same,Activity,Candida tropicalis [19],89%
same,inhibition zone (IZ),Candida albicans [20],5 mm
same,inhibition zone (IZ),Candida tropicalis [21],3 mm
same,Activity,Candida tropicalis [22],91%
same,Activity,Candida albicans [23],87%
same,MIC,Candida albicans [24],32 µg/mL
same,inhibition zone (IZ),Candida tropicalis [25],4 mm
same,inhibition zone (IZ),Candida albicans [26],15 mm
same,inhibition zone (IZ),Candida albicans [27],1 mm
same,Activity,Candida tropicalis [28],57%
same,inhibition zone (IZ),Candida albicans [29],8 mm
same,Activity,Candida albicans [30],99%
same,Activity,Candida albicans [31],45%
same,Activity,Candida albicans [32],8.02%
same,inhibition zone (IZ),Candida albicans [33],5 mm
same,Activity,Candida albicans [34],43%
same,Activity,Candida tropicalis [35],52%
same,inhibition zone (IZ),Candida albicans [36],11 mm
same,Activity,Candida albicans [37],89%
same,inhibition zone (IZ),Candida albicans [38],8 mm
same,Activity,Candida tropicalis [39],59%
same,MIC,Candida tropicalis [40],16 µg/mL
same,Activity,Candida albicans [41],35.57%
same,inhibition zone (IZ),Candida tropicalis [42],1 mm
same,inhibition zone (IZ),Candida albicans [43],3 mm
same,MIC,Candida albicans [44],16 µg/mL
same,inhibition zone (IZ),Candida albicans [45],0 mm
same,Activity,Candida tropicalis [46],100%
same,MIC,Candida albicans [47],8 µg/mL
same,Activity,Candida tropicalis [48],57.94%
same,inhibition zone (IZ),Candida tropicalis [49],9 mm
